One block for each molecule: values may come before it.
Key:
[1] = molecular target: D(1B) dopamine receptor (Homo sapiens) (UniProt P21918); assay: Binding affinity to dopamine D5 receptor (unknown origin) at 0.1 mM by radioligand displacement assay relative to control
[2] = system: NCI-H1650; assay: Cytotoxicity against human NCI-H1650 cells assessed as growth inhibition after 48 hrs by MTT assay; format: functional; settings: NCI-H1650, 48 h
How it was run: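 H1650 cells were exposed to drug for 48 h at five concentrations bracketing 1–40 μM in 10 μM steps, with MTT read-out. GI50 is given only where the data form a sigmoidal dose response.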

[3] = molecular target: D(1A) dopamine receptor (Homo sapiens) (UniProt P21728); assay: Binding affinity to dopamine D1 receptor (unknown origin) at 0.1 mM by radioligand displacement assay relative to control
Chain of D(1A) dopamine receptor (Homo sapiens) (P21728 whole entry): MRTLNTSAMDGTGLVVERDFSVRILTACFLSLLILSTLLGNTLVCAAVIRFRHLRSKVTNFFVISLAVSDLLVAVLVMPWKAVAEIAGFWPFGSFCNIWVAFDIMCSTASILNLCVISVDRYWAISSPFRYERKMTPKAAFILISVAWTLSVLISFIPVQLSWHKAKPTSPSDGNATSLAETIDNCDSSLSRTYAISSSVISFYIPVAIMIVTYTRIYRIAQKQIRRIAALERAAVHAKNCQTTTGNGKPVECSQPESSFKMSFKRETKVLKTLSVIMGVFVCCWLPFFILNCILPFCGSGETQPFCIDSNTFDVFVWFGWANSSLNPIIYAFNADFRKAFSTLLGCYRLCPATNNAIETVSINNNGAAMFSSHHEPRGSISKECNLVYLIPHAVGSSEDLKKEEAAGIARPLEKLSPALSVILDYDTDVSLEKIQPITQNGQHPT

[4] = molecular target: D(3) dopamine receptor (Homo sapiens) (UniProt P35462); assay: Binding affinity to dopamine D3 receptor (unknown origin) at 0.1 mM by radioligand displacement assay relative to control
Chain of D(3) dopamine receptor (Homo sapiens) (P35462 whole entry): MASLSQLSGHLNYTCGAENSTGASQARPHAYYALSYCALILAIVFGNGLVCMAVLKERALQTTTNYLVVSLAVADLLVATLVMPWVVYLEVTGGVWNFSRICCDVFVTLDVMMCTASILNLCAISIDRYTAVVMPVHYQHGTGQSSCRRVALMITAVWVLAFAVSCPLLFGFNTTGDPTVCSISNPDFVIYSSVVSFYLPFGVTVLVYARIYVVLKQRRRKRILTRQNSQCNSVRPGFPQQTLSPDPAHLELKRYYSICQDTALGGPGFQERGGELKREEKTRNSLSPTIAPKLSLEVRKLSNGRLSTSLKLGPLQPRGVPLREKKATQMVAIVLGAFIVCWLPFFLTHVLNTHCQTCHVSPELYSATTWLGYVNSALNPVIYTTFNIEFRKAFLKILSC

[5] = molecular target: D(2) dopamine receptor (Homo sapiens) (UniProt P14416); assay: Binding affinity to dopamine D2 receptor (unknown origin) at 0.1 mM by radioligand displacement assay relative to control
Chain of D(2) dopamine receptor (Homo sapiens) (P14416 whole entry): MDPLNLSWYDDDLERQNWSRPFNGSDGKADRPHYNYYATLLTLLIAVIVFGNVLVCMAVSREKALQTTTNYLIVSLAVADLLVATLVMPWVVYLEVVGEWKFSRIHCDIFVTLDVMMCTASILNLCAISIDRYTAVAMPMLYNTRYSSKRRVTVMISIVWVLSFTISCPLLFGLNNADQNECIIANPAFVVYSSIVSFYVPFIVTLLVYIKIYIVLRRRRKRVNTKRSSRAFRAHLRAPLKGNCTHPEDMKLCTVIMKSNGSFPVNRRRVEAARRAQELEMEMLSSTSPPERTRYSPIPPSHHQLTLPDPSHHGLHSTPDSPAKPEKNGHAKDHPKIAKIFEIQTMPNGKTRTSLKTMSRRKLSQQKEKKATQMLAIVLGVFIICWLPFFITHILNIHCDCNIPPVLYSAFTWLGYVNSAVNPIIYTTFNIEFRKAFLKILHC

[6] = molecular target: T1, D(4) dopamine receptor (Homo sapiens) (UniProt P21917); assay: Binding affinity to dopamine D4 receptor (unknown origin) at 0.1 mM by radioligand displacement assay relative to control
T1 sequence (whole entry): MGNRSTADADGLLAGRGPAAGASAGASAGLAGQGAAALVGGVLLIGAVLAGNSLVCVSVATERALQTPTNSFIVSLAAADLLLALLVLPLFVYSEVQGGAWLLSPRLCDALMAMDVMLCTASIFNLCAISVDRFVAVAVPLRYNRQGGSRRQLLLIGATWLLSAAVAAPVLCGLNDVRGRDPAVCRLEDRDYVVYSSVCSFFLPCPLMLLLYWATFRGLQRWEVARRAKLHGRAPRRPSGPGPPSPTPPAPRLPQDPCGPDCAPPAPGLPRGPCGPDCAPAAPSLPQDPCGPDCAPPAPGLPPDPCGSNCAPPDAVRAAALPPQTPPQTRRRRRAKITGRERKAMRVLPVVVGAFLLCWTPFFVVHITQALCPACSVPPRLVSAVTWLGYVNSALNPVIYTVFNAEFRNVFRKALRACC

[7] = Tmax in mouse at 100 mg/kg, ip administered through DMA/solutol/water; format: ADME, organism-based; settings: in vivo
[8] = Oral bioavailability in mouse at 100 mg/kg; format: ADME, organism-based; settings: in vivo
[9] = Tmax in mouse at 25 mg/kg, ip; format: ADME, organism-based; settings: in vivo
[10] = AUClast in mouse at 25 mg/kg, po; format: ADME, organism-based; settings: in vivo
[11] = AUCinfinity in mouse at 25 mg/kg, ip; format: ADME, organism-based; set-up: dose 25 mg/kg, time infinity, route intraperitoneal; settings: in vivo
[12] = Oral bioavailability in mouse at 25 mg/kg; format: ADME, organism-based; settings: in vivo
[13] = AUCinfinity in mouse at 25 mg/kg, po; format: ADME, organism-based; set-up: dose 25 mg/kg, route oral, time infinity; settings: in vivo
[14] = Cmax in mouse at 100 mg/kg, po; format: ADME, organism-based; set-up: dose 100 mg/kg, route oral; settings: in vivo
[15] = AUClast in mouse at 100 mg/kg, ip administered through DMA/solutol/water; format: ADME, organism-based; settings: in vivo
[16] = AUCinfinity in mouse at 100 mg/kg, ip administered through DMA/solutol/water; format: ADME, organism-based; set-up: dose 100 mg/kg, route intraperitoneal, time infinity; settings: in vivo
[17] = AUClast in mouse at 25 mg/kg, ip; format: ADME, organism-based; settings: in vivo
[18] = Tmax in mouse at 25 mg/kg, po; format: ADME, organism-based; settings: in vivo
[19] = AUCinfinity in mouse at 1 mg/kg, iv; format: ADME, organism-based; set-up: dose 1 mg/kg, time infinity, route intravenous; settings: in vivo
[20] = Tmax in mouse at 100 mg/kg, po; format: ADME, organism-based; settings: in vivo
[21] = Half life in mouse at 1 mg/kg, iv; format: ADME, organism-based; settings: in vivo
[22] = Cmax in mouse at 100 mg/kg, ip administered through DMA/solutol/water; format: ADME, organism-based; set-up: dose 100 mg/kg, route intraperitoneal; settings: in vivo
[23] = Clearance in mouse at 1 mg/kg, iv; format: ADME, organism-based; settings: in vivo
[24] = Bioavailability in mouse at 100 mg/kg, ip administered through DMA/solutol/water; format: ADME, organism-based; settings: in vivo
[25] = Volume of distribution at steady state in mouse at 1 mg/kg, iv; format: ADME, organism-based; settings: in vivo, read-out: Vdss
[26] = Bioavailability in mouse at 25 mg/kg, ip; format: ADME, organism-based; settings: in vivo
[27] = AUClast in mouse at 100 mg/kg, po; format: ADME, organism-based; settings: in vivo
[28] = Cmax in mouse at 25 mg/kg, po; format: ADME, organism-based; set-up: dose 25 mg/kg, route oral; settings: in vivo
[29] = AUClast in mouse at 1 mg/kg, iv; format: ADME, organism-based; settings: in vivo
[30] = Cmax in mouse at 25 mg/kg, ip; format: ADME, organism-based; set-up: dose 25 mg/kg, route intraperitoneal; settings: in vivo

Chain of D(1B) dopamine receptor (Homo sapiens) (P21918 whole entry): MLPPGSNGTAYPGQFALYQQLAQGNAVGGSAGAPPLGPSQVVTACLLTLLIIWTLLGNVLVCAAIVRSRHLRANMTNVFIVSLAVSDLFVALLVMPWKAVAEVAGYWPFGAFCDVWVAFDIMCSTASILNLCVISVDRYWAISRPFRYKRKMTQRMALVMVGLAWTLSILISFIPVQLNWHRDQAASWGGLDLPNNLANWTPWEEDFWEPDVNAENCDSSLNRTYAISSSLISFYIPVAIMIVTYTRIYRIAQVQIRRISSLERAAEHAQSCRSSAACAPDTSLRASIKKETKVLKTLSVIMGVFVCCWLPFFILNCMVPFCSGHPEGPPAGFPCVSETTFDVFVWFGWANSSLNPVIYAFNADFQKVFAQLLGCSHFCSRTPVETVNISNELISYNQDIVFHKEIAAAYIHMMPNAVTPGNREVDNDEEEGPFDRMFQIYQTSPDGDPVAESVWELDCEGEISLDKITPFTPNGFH

inhibition [1]: < 10%
inhibition [3]: < 5%
inhibition [4]: < 5%
inhibition [5]: < 5%
inhibition [6]: < 5%
SMILES: Cc1ccc(S(=O)(=O)NCCCN2c3ccccc3CCc3ccc(Cl)cc32)cc1
GI50 [2]: > 40 µM

inhibition [1]: < 10%
inhibition [3]: < 5%
inhibition [4]: < 5%
inhibition [5]: < 5%
inhibition [6]: < 5%
SMILES: COC(=O)NCCCN1c2ccccc2CCc2ccc(Cl)cc21
GI50 [2]: > 40 µM

Tmax [7]: 1 h
bioavailability [8]: 50%
Tmax [9]: 1 h
AUC(0-t) [10]: 3300 ng·h/mL
AUC(0-inf) [11]: 5790 ng·h/mL
bioavailability [12]: 36%
AUC(0-inf) [13]: 3460 ng·h/mL
Cmax [14]: 4880 ng/mL
AUC(0-t) [15]: 34700 ng·h/mL
AUC(0-inf) [16]: 34700 ng·h/mL
AUC(0-t) [17]: 5700 ng·h/mL
Tmax [18]: 1 h
AUC(0-inf) [19]: 376 ng·h/mL
Tmax [20]: 2 h
half-life [21]: 0.81 h
Cmax [22]: 6490 ng/mL
clearance [23]: 44 mL/min/kg
bioavailability [24]: 94%
Vd [25]: 1.61 L/kg
bioavailability [26]: 62%
AUC(0-t) [27]: 18500 ng·h/mL
Cmax [28]: 1310 ng/mL
AUC(0-t) [29]: 370 ng·h/mL
Cmax [30]: 2240 ng/mL
SMILES: O=S(=O)(NC[C@H](O)CN1c2ccccc2CCc2ccccc21)c1ccc(OC(F)(F)F)cc1
GI50 [2]: 15 µM

SMILES: O=S(=O)(NCC/C=C1/c2ccccc2Sc2ccc(Cl)cc21)c1ccc(OC(F)(F)F)cc1
GI50 [2]: 40 µM
